PTEN del growth = growth suppressors of cells with PTEN tumor suppressor deletion; 140,000 tested, 1.2% active; HCT116 PTEN-null viability, CellTiter-Glo, 60 h; hits give low values; viability, % at 10 µM;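 active means viability at or below a set limit, 4 SD under the median of all tested compounds, cut at about 3.7% in these data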;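 further: PTEN knockout HCT116 line with beta catenin targeted HCT116 as companion control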
H69AR inhibit = blocks growth of human H69AR lung tumor cells; 85,000 tested, 6% active; H69AR lung tumor viability, ATP luminescence, 72 h; hits give low values; AID 598; viability, % at 10 µM;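 active means viability at or below 40%; inactive means viability above 40%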;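 further: multidrug resistant small cell line overexpressing MRP-1 efflux transporter; 100% = mean luminescence of untreated control wells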
bCat KO growth = beta-catenin-lacking colon tumor cell growth suppression. HCT116 beta-catenin knockout viability, CellTiter-Glo, 60 h; hits give low values. viability, % at 10 µM. 140,000 tested, 1.5% active;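 active means viability at or under a set limit, the compound median less 4 SD, cut at about 6% in these data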;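 further: 0% = Hyamine 1622 control at 20 µM and 100% = untreated cell control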
Lung fibro prol = blocks proliferation of human lung fibroblasts; LL 47 human lung fibroblast viability, ATP luminescence; hits give low values; viability, % at 10 µM; 85,000 tested, 1.1% active;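 active means viability at or below 50% in the single dose screen; inactive means viability above 50%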;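 further: compound exposure lasted 72 h before the ATP readout; 100% = median luminescence of untreated cell-only wells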
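material = human LL 47 lung fibroblast cells | dosing = compounds added from tenfold dosing solution, 0.1% DMSO final | timing = overnight cell rest, 72 h compound treatment at 37 °C | measured by = CellTiter-Glo luminescence measuring cellular ATP | evaluation = % viability versus median cells-only luminescence | control set = cell-only wells, no compound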
HUVEC inhibit = inhibitors of human endothelial cell proliferation | HUVEC proliferation, CellTiter-Glo luminescence, 72 h; hits give low values | viability, % at 10 µM (by protocol) | 86,000 tested, 1.1% active | AID 648;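 active means viability at or below 30%; inactive means viability above 30%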;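 further: 100% = median luminescence of DMSO-only cell control wells on each plate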
The depositor's hits bear a star. Many of the other results were omitted from the sample, so hits are more common in it than they were.

Results for COC(=O)c1ccccc1NC(=O)c1cc(-c2cccc(OC)c2)on1 ?
H69AR inhibit: 78.1; Lung fibro prol: 106.0; HUVEC inhibit: 96.2

Results for CCOC(=O)c1ccccc1NC(=O)Cn1cnc2c(cnn2C(C)(C)C)c1=O ?
PTEN del growth: 83.0; H69AR inhibit: 37.3*; bCat KO growth: 82.0; Lung fibro prol: 95.4; HUVEC inhibit: 81.9

How did CCn1nc2cc(C(=O)NCCc3cccs3)ccc2c1OC do in these assays?
PTEN del growth: 96.4; bCat KO growth: 96.2

How did COCCn1nnnc1C(C(C)C)N(Cc1ccccc1)Cc1cc2cc(OC)ccc2[nH]c1=O (stereo unspecified) do in these assays?
PTEN del growth: 43.8; H69AR inhibit: 4.8*; bCat KO growth: 57.2; Lung fibro prol: 89.2; HUVEC inhibit: 70.8

How did CCCCC(=O)Nc1sc2c(c1C(=O)OCC)CCC(C=O)=C2Cl do in these assays?
PTEN del growth: 1.1*; bCat KO growth: 1.4*

What do the screens show for `COc1cc2[nH]c3c(Cl)ncnc3c2cc1OC`?
PTEN del growth: 78.8; bCat KO growth: 78.7

Results for COc1cc2[nH]c3c(N4CCN(c5ccc(Cl)cc5)CC4)ncnc3c2cc1OC ?
PTEN del growth: 68.4; H69AR inhibit: 6.9*; bCat KO growth: 58.7; Lung fibro prol: 77.0; HUVEC inhibit: 50.1

What do the screens show for `CCN1CCN(c2ccc(NC(=O)CCc3c(C)nc4c(-c5ccccc5)c(C)nn4c3C)cc2)CC1`?
PTEN del growth: 1.9*; bCat KO growth: 0.9*

Results for COc1ccc([N+](=O)[O-])cc1N(CC(=O)NCCC1=CCCCC1)S(C)(=O)=O ?
PTEN del growth: 98.0; bCat KO growth: 80.7

How did Cc1cc(/C=N/n2cnnc2)c(C)n1-c1ccc(OCc2ccc(F)cc2)cc1 do in these assays?
PTEN del growth: 11.9; H69AR inhibit: 18.6*; bCat KO growth: 8.6; Lung fibro prol: 74.7; HUVEC inhibit: 54.9

How did COc1cccc(CNC(=O)CCS(=O)(=O)c2cccs2)c1 do in these assays?
PTEN del growth: 83.1; H69AR inhibit: 111.1; bCat KO growth: 85.9; Lung fibro prol: 97.1; HUVEC inhibit: 101.0

What do the screens show for `CC1CCN(S(=O)(=O)c2ccc(NC(=O)Cn3nnc(-c4ccccc4)n3)cc2)CC1`?
PTEN del growth: 82.9; H69AR inhibit: 18.7*; bCat KO growth: 93.8; Lung fibro prol: 28.7*; HUVEC inhibit: 30.1

Results for COc1ccc(N2C(=O)C(Cl)=C(N3CCN(Cc4ccccc4)CC3)C2=O)cc1 ?
PTEN del growth: 96.8; H69AR inhibit: 85.2; bCat KO growth: 99.8; Lung fibro prol: 89.9; HUVEC inhibit: 86.5

What do the screens show for `O=C(Nc1ccc2c(c1)OCCO2)NC1(C(F)(F)F)Oc2ccccc2O1`?
PTEN del growth: 65.8; H69AR inhibit: 40.0; bCat KO growth: 74.5; Lung fibro prol: 93.1; HUVEC inhibit: 74.5

What do the screens show for `NC(=O)c1ccc(C(F)(F)F)n(Cc2cccc(Cl)c2)c1=O`?
PTEN del growth: 75.9; bCat KO growth: 83.1

Results for CCOc1ccc(CSC(=N)N)cc1 ?
PTEN del growth: 92.0; bCat KO growth: 92.3

Results for Cn1nc(-c2ccc(C(=O)Nc3cccc(Cl)c3)cc2)c2ccccc2c1=O ?
PTEN del growth: 95.1; H69AR inhibit: 4.3*; bCat KO growth: 96.9; Lung fibro prol: 51.8; HUVEC inhibit: 41.0

What do the screens show for `CCCn1c(N)c(C(=S)NC(=O)C2CC2)c(=O)n(C)c1=O`?
PTEN del growth: 88.5; bCat KO growth: 93.3

What do the screens show for `Cc1[nH]nc(-c2ccc(O)cc2O)c1Oc1ccccc1`?
PTEN del growth: 72.2; H69AR inhibit: 36.0*; bCat KO growth: 73.5; Lung fibro prol: 85.2; HUVEC inhibit: 80.7

Results for COC(=O)c1ccc(Sc2nnnn2-c2ccccc2)c([N+](=O)[O-])c1 ?
PTEN del growth: 6.2; bCat KO growth: 6.0*

How did O=C(Nc1nc2ccccc2n1CCN1CCCCC1)C1CCCCC1 do in these assays?
PTEN del growth: 55.8; H69AR inhibit: 30.6*; bCat KO growth: 43.4; Lung fibro prol: 87.1; HUVEC inhibit: 107.0

Results for CCN1CCN(c2nc3ccccc3nc2C(C#N)C(=O)OC2CCCCC2)CC1 (stereo unspecified) ?
PTEN del growth: 96.1; H69AR inhibit: 49.9; bCat KO growth: 80.4; Lung fibro prol: 80.7; HUVEC inhibit: 37.4

Results for CCOc1cc2[nH]c(=O)n(CC3CCC(C(=O)NC(C)CC)CC3)c(=O)c2cc1OCC (stereo unspecified) ?
H69AR inhibit: 83.6; Lung fibro prol: 95.9; HUVEC inhibit: 46.5

How did COC(=O)c1ccccc1NC(=O)C1CC(=O)N(c2ccc(C)c(C)c2)C1 (stereo unspecified) do in these assays?
PTEN del growth: 98.2; H69AR inhibit: 32.0*; bCat KO growth: 102.5; Lung fibro prol: 101.7; HUVEC inhibit: 95.5

What do the screens show for `N#CC1=C(c2ccccc2)/C(=C/c2ccccc2)OC1=O`?
PTEN del growth: 8.2; H69AR inhibit: 4.0*; bCat KO growth: 14.2; Lung fibro prol: 5.4*; HUVEC inhibit: 27.6*

Results for O=C(NCCC1=CCCCC1)C1CCN(C(=O)c2ccc(Br)cc2)CC1 ?
PTEN del growth: 69.3; bCat KO growth: 72.7

Results for CC(=O)NC1=C(N(C)C2CCS(=O)(=O)C2)C(=O)c2ccccc2C1=O (stereo unspecified) ?
PTEN del growth: 3.4*; bCat KO growth: 3.5*

Results for CCCSc1nc(SCC(=O)NCc2ccccc2)c2c3c(sc2n1)COC(C)(CC)C3 (stereo unspecified) ?
PTEN del growth: 97.2; H69AR inhibit: 37.2*; bCat KO growth: 96.2; Lung fibro prol: 86.7; HUVEC inhibit: 67.0

Results for CCCCCCOc1ccc(NC(=O)CC2C(=O)N(CC)C(=S)N2Cc2ccco2)cc1 (stereo unspecified) ?
PTEN del growth: 18.1; bCat KO growth: 18.0

What do the screens show for `CCn1c2ccccc2c2cc(NC(=O)CSc3nnc(-c4ccc(OC)c(OC)c4)n3N)ccc21`?
PTEN del growth: 61.3; H69AR inhibit: 22.0*; bCat KO growth: 51.7; Lung fibro prol: 106.8; HUVEC inhibit: 83.2

What do the screens show for `Cc1cc(C)n(-c2nc(-n3nc(C)cc3C)c3c4c(sc3n2)COC(C)(C)C4)n1`?
PTEN del growth: 91.3; H69AR inhibit: 25.6*; bCat KO growth: 94.2; Lung fibro prol: 87.1; HUVEC inhibit: 105.8

Results for Cc1nc(NCCc2ccccc2)c(C#N)c(C)c1[N+](=O)[O-] ?
PTEN del growth: 68.3; bCat KO growth: 84.9

How did CC(=O)c1ccc(N2CCN(C(=O)CCCc3nc4ccccc4s3)CC2)cc1 do in these assays?
PTEN del growth: 82.4; bCat KO growth: 67.1

How did C=CCOc1cccc(C2c3c(oc4ccccc4c3=O)C(=O)N2c2ccccn2)c1 (stereo unspecified) do in these assays?
PTEN del growth: 76.9; H69AR inhibit: 26.3*; bCat KO growth: 73.3; Lung fibro prol: 87.3; HUVEC inhibit: 63.0

Results for Cc1ccc(/C(=N\O)c2oc3c(C)c4oc(=O)cc(C)c4cc3c2C)cc1 ?
PTEN del growth: 2.6*; H69AR inhibit: 89.3; bCat KO growth: 2.0*; Lung fibro prol: 92.5; HUVEC inhibit: 51.4

Results for COc1ccccc1-c1nn2c(-c3ccc(C(C)(C)C)cc3)nnc2s1 ?
H69AR inhibit: 94.4; Lung fibro prol: 95.3; HUVEC inhibit: 25.3*

Screening results (PubChem)
